Laboratory results from ChEMBL document CHEMBL3817796, “Discovery of Novel 15-Lipoxygenase Activators To Shift the Human Arachidonic Acid Metabolic Network toward Inflammation Resolution” (J Med Chem, 2016).

Key:
[1] = target: T1, Polyunsaturated fatty acid lipoxygenase ALOX15 (Homo sapiens) (UniProt P16050); assay: Activation of wild-type His6-tagged human 15-LOX expressed in Escherichia coli Rosetta DE3 assessed as 15-HpETE formation at 40 uM pre-incubated for 1 min before arachidonic acid substrate addition by cell free assay
T1 sequence (whole entry): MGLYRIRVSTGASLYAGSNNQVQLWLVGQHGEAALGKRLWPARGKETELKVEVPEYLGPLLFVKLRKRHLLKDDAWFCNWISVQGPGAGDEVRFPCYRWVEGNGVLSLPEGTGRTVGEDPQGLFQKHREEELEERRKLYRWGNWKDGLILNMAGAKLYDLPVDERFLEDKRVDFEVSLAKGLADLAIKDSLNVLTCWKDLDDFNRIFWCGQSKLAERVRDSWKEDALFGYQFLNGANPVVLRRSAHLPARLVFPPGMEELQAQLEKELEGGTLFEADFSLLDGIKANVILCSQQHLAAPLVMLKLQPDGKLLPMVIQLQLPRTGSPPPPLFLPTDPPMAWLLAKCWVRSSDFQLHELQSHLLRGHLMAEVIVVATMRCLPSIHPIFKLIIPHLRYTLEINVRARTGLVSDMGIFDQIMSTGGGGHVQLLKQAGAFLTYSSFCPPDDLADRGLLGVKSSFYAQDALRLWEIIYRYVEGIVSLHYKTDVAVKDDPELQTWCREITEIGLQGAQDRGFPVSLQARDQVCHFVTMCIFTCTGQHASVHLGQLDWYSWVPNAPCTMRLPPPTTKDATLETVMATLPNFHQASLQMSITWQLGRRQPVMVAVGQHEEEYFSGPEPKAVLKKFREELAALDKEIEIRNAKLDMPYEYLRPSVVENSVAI

[2] = target: T2, Polyunsaturated fatty acid lipoxygenase ALOX15 (Homo sapiens, UniProt P16050); assay: Binding affinity to wild-type His6-tagged human 15-LOX expressed in Escherichia coli Rosetta DE3 by SPR assay
T2 sequence (P16050 whole entry): T1 sequence (whole entry)
Summary of the method: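 15-LOX amine-coupled to a CM5 chip at 800 RU, 25 °C, in PBS-P pH 7.4. Compound concentrations in 5% DMSO injected serially; regenerated by buffer washing. KD from Hill fit of response units.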

In the case of c1cc2c3c(cccc3c1)-c1n[n+]3cc4ccccn4c3cc1-2, the %max [1] is reported as 84% and the Kd [2] is reported as 4.4 µM.

Work on C[n+]1cn(/N=C/c2ccccc2)c2ccccc21 yielded a %max [1] of 61% and a Kd [2] of 15.3 µM.
